In ChEMBL document CHEMBL1811911, “Synthesis and antidepressant-like activity evaluation of sulphonamides and sulphonyl-hydrazones” (Bioorg Med Chem, 2011):
Active and inactive are the calls of the source. The calls are words filed in the database; no cut-off is given here.

Key:
Mus musculus [1] = assay: Antidepressant activity in Swiss mouse assessed as reduction of immobility duration at 10 mg/kg, ip administered 30 mins prior test measured during last 4 mins of 6 mins observation period by forced-swimming test relative to control; assay type: functional; set-up: scale not given: the % may be the effect or the level left; conditions: route intraperitoneal
Mus musculus [2] = assay: Antidepressant activity in Swiss mouse assessed as reduction of immobility duration at 6 to 10 mg/kg, ip administered 30 mins prior test measured during last 4 mins of 6 mins observation period by forced-swimming test relative to control; assay type: functional, organism-based
Mus musculus [3] = assay: Antidepressant activity in Swiss mouse assessed as reduction of immobility duration at 6 to 10 mg/kg, ip measured after 6 mins by tail suspension test relative to control; assay type: functional; set-up: scale not given: the % may be the effect or the level left; conditions: dose mg/kg 6-10; route intraperitoneal
In short: (§1)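 Tail suspension test (Steru method) in male adult Swiss mice (25–35 g), compound given ip acutely, vehicle 0.9% NaCl. Mice, isolated acoustically and visually, hung 50 cm above the floor by adhesive tape about 1 cm from tail tip; total immobility time recorded. Percent reduction = [(A−B)/A]×100, A control and B treated immobility.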

Mus musculus [4] = assay: Antidepressant activity in Swiss mouse assessed as immobility duration at 10 mg/kg, ip administered 30 mins prior test measured during last 4 mins of 6 mins observation period by forced-swimming test (reference value: 166 +/- 12.23 to 218.54 +/- 8.11 Secs); assay type: functional; conditions: route intraperitoneal
Mus musculus [5] = assay: Toxicity in Swiss mouse assessed as number of rearing at 10 mg/kg, ip administered 30 mins prior test measured during last 4 mins of 6 mins observation period by forced-swimming test by locomotory test (reference value: 39.45 +/- 6.21); assay type: organism-based; set-up: dose 10 mg/kg, route intraperitoneal; conditions: in vivo
Mus musculus [6] = assay: Toxicity in Swiss mouse assessed as number of squares crossed at 10 mg/kg, ip administered 30 mins proir test measured during last 4 mins of 6 mins incubation by forced-swimming test by locomotory test (reference value: 96.63 +/- 5.32); assay type: organism-based; set-up: dose 10 mg/kg, route intraperitoneal; conditions: in vivo
Mus musculus [7] = assay: Antidepressant activity in Swiss mouse assessed as reduction of immobility duration at 10 mg/kg, ip administered 30 mins prior test measured during last 4 mins of 6 mins observation period by forced-swimming test (reference value: 0 %); assay type: functional; set-up: scale not given: the % may be the effect or the level left; conditions: route intraperitoneal
Mus musculus [8] = assay: Antidepressant activity in Swiss mouse assessed as immobility duration at 20 mg/kg, ip administered 30 mins prior test measured during last 4 mins of 6 mins observation period by forced-swimming test (reference value: 166 +/- 12.23 to 218.54 +/- 8.11 Secs); assay type: functional; conditions: route intraperitoneal
In short: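 Male adult Swiss mice (25–35 g), group-housed under 12 h light (07:00–19:00) at 23 °C. Single ip dose, vehicle 0.9% NaCl, acute pre-treatment. Porsolt forced swim: individual cylinders (20 cm diameter) with 20 cm water at 24 °C, 6 min swim; immobility scored manually over last 4 min. %IM = (A−B)/A×100 versus vehicle group; N = 8–10 mice; ANOVA with Dunnett's test.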

Mus musculus [9] = assay: Antidepressant activity in Swiss mouse assessed as reduction of immobility duration at 60 mg/kg, ip administered 30 mins prior test measured during last 4 mins of 6 mins observation period by forced-swimming test relative to control; assay type: functional; set-up: scale not given: the % may be the effect or the level left
Mus musculus [10] = assay: Antidepressant activity in Swiss mouse assessed as reduction of immobility duration at 60 mg/kg, ip administered 30 mins prior test measured during last 4 mins of 6 mins observation period by forced-swimming test (reference value: 0 %); assay type: functional; set-up: scale not given: the % may be the effect or the level left; conditions: route intraperitoneal
Mus musculus [11] = assay: Antidepressant activity in Swiss mouse assessed as reduction of immobility duration at 10 to 60 mg/kg, ip administered 30 mins prior test measured during last 4 mins of 6 mins observation period by forced-swimming test relative to control; assay type: functional
Mus musculus [12] = assay: Antidepressant activity in Swiss mouse assessed as reduction of immobility duration at 10 to 60 mg/kg, ip measured after 6 mins by tail suspension test relative to control; assay type: functional; set-up: scale not given: the % may be the effect or the level left; conditions: dose mg/kg 10-60; route intraperitoneal; in short: as §1
Mus musculus [13] = assay: Antidepressant activity in Swiss mouse assessed as immobility duration at 60 mg/kg, ip administered 30 mins prior test measured during last 4 mins of 6 mins observation period by forced-swimming test (reference value: 166 +/- 12.23 to 218.54 +/- 8.11 Secs); assay type: functional; conditions: route intraperitoneal
Mus musculus [14] = assay: Toxicity in Swiss mouse assessed as number of rearing at 60 mg/kg, ip administered 30 mins prior test measured during last 4 mins of 6 mins observation period by forced-swimming test by locomotory test (reference value: 39.45 +/- 6.21); assay type: organism-based; set-up: dose 60 mg/kg, route intraperitoneal; conditions: in vivo
Mus musculus [15] = assay: Toxicity in Swiss mouse assessed as number of squares crossed at 60 mg/kg, ip administered 30 mins proir test measured during last 5 mins of 6 mins incubation by open-field test (reference value: 96.63 +/- 5.32); conditions: in vivo
Mus musculus [16] = assay: Antidepressant activity in Swiss mouse assessed as reduction of immobility duration at 3 mg/kg, ip administered 30 mins prior test measured during last 4 mins of 6 mins observation period by forced-swimming test relative to control; assay type: functional, organism-based; set-up: dose 3 mg/kg
Mus musculus [17] = assay: Antidepressant activity in Swiss mouse assessed as reduction of immobility duration at 10 mg/kg, ip measured after 6 mins by tail suspension test relative to control; assay type: functional; set-up: scale not given: the % may be the effect or the level left; conditions: route intraperitoneal; in short: as §1
Mus musculus [18] = assay: Antidepressant activity in Swiss mouse assessed as reduction of immobility duration at 30 mg/kg, ip administered 30 mins prior test measured during last 4 mins of 6 mins observation period by forced-swimming test (reference value: 0 %); assay type: functional; set-up: scale not given: the % may be the effect or the level left; conditions: route intraperitoneal
Mus musculus [19] = assay: Antidepressant activity in Swiss mouse assessed as reduction of immobility duration at 6 to 30 mg/kg, ip administered 30 mins prior test measured during last 4 mins of 6 mins observation period by forced-swimming test relative to control; assay type: functional; set-up: scale not given: the % may be the effect or the level left; conditions: dose mg/kg 6-30; route intraperitoneal
Mus musculus [20] = assay: Antidepressant activity in Swiss mouse assessed as reduction of immobility duration at 6 to 30 mg/kg, ip measured after 6 mins by tail suspension test relative to control; assay type: functional; set-up: scale not given: the % may be the effect or the level left; conditions: dose mg/kg 6-30; route intraperitoneal; in short: as §1
Mus musculus [21] = assay: Antidepressant activity in Swiss mouse assessed as immobility duration at 30 mg/kg, ip administered 30 mins prior test measured during last 4 mins of 6 mins observation period by forced-swimming test (reference value: 166 +/- 12.23 to 218.54 +/- 8.11 Secs); assay type: functional; conditions: route intraperitoneal
Mus musculus [22] = assay: Toxicity in Swiss mouse assessed as number of rearing at 30 mg/kg, ip administered 30 mins prior test measured during last 4 mins of 6 mins observation period by forced-swimming test by locomotory test (reference value: 39.45 +/- 6.21); assay type: organism-based; set-up: dose 30 mg/kg, route intraperitoneal; conditions: in vivo
Mus musculus [23] = assay: Toxicity in Swiss mouse assessed as number of squares crossed at 30 mg/kg, ip administered 30 mins proir test measured during last 5 mins of 6 mins incubation by open-field test (reference value: 96.63 +/- 5.32); conditions: in vivo
Mus musculus [24] = assay: Antidepressant activity in Swiss mouse assessed as reduction of immobility duration at 30 to 60 mg/kg, ip measured after 6 mins by tail suspension test relative to control; assay type: functional; set-up: scale not given: the % may be the effect or the level left; conditions: dose mg/kg 30-60; route intraperitoneal; in short: as §1
Mus musculus [25] = assay: Antidepressant activity in Swiss mouse assessed as reduction of immobility duration at 30 to 60 mg/kg, ip administered 30 mins prior test measured during last 4 mins of 6 mins observation period by forced-swimming test relative to control; assay type: functional, organism-based

| SMILES | Activity (Mus musculus [1]) | Activity (Mus musculus [3]) | Time (Mus musculus [4]) | Activity (Mus musculus [5]) | Activity (Mus musculus [6]) | Activity (Mus musculus [7]) | also measured |
| --- | --- | --- | --- | --- | --- | --- | --- |
| Cc1ccc(/C=N/NS(=O)(=O)c2ccc(N3C(=O)C4C5C=CC(C)(O5)C4C3=O)cc2)cc1 (centres undefined) | 62.83% | 55.05% | 83 s | 43 | 92.74 | – | Activity (Mus musculus [2]): Active |
| O=C1C2C3C=CC(O3)C2C(=O)N1c1ccc(S(=O)(=O)N/N=C/c2ccc([N+](=O)[O-])cc2)cc1 (centres undefined) | 65.44% | 57.5% | 178.37 s | 38.37 | 98.14 | 18.38% | Activity (Mus musculus [2]): Active |
| CC12C=CC(O1)C1C(=O)N(c3ccc(S(=O)(=O)N4CCOCC4)cc3)C(=O)C12 (centres undefined) | 28.8% | 23.69% | 131 s | 38 | 101.12 | 36.3% | Activity (Mus musculus [2]): Active |
| CNCCC(Oc1ccc(C(F)(F)F)cc1)c1ccccc1 (centres undefined) [FLUOXETINE] | – | – | – | – | – | – | Time (Mus musculus [8]): 33.18 s |
| CC12C=CC(O1)C1C(=O)N(c3ccc(S(=O)(=O)N/N=C/c4ccc(Cl)cc4)cc3)C(=O)C12 (centres undefined) | – | – | – | – | – | – | Activity (Mus musculus [9]; route intraperitoneal): 62.83%; Activity (Mus musculus [10]): 72.02%; Activity (Mus musculus [11]): Active; Activity (Mus musculus [12]): 62.87%; Time (Mus musculus [13]): 61 s; Activity (Mus musculus [14]): 41; Activity (Mus musculus [15]): 98.45 |
| COc1ccc(/C=N/NS(=O)(=O)c2ccc(N3C(=O)C4C5C=CC(C)(O5)C4C3=O)cc2)cc1 (centres undefined) | 58.53% | 41.64% | 90.37 s | 40.37 | 92.54 | 58.64% | Activity (Mus musculus [2]): Active |
| CC12C=CC(O1)C1C(=O)N(c3ccc(S(=O)(=O)N/N=C/c4ccc(Cl)c(Cl)c4)cc3)C(=O)C12 (centres undefined) | – | – | – | – | – | – | Activity (Mus musculus [11]): inactive |
| CN(C)CCCN1c2ccccc2CCc2ccccc21 [IMIPRAMINE] | – | – | 49.85 s | – | – | 57.3% | – |
| O=C1c2cccc3c(Cl)ccc(c23)C(=O)N1Cc1ccc(S(=O)(=O)N2CCOCC2)cc1 | 52.63% | 30.61% | – | – | – | – | Activity (Mus musculus [16]): inactive |
| COc1cc(/C=N/NS(=O)(=O)c2ccc(CN3C(=O)c4cccc5cccc(c45)C3=O)cc2)ccc1O | 60.3% | – | 70.75 s | 40.75 | 96.1 | 60.3% | Activity (Mus musculus [17]): 74.65% |
| O=C1c2cccc3c(Cl)ccc(c23)C(=O)N1CCc1ccc(S(=O)(=O)N2CCCC2)cc1 | – | – | 82 s | 42 | 86.74 | 56.49% | Activity (Mus musculus [9]): inactive; Activity (Mus musculus [11]): inactive; Activity (Mus musculus [16]): inactive |
| O=C1C2C3C=CC(O3)C2C(=O)N1c1ccc(S(=O)(=O)N/N=C/c2ccc(O)cc2)cc1 (centres undefined) | – | – | – | – | – | – | Activity (Mus musculus [11]): inactive |
| COc1cc(/C=N/NS(=O)(=O)c2ccc(CN3C(=O)c4ccccc4C3=O)cc2)ccc1O | – | – | – | – | – | – | Activity (Mus musculus [18]): 66.64%; Activity (Mus musculus [19]): 63.9%; Activity (Mus musculus [20]): 69.21%; Time (Mus musculus [21]): 55.37 s; Activity (Mus musculus [22]): 45.37; Activity (Mus musculus [23]): 106.45 |
| CC12C=CC(O1)C1C(=O)N(c3ccc(S(=O)(=O)N4CCCC4)cc3)C(=O)C12 (centres undefined) | 85% | – | 133 s | 33 | 96 | 33.33% | Activity (Mus musculus [17]): 31.17% |
| O=C1C2C3C=CC(O3)C2C(=O)N1c1ccc(S(=O)(=O)N2CCCC2)cc1 (centres undefined) | – | – | – | – | – | – | Activity (Mus musculus [9]; route intraperitoneal): 28.8%; Activity (Mus musculus [24]): 58.85%; Activity (Mus musculus [10]): 54.8%; Activity (Mus musculus [25]): Active; Time (Mus musculus [13]): 92.95 s; Activity (Mus musculus [14]): 42.95; Activity (Mus musculus [15]): 86.74 |
| O=C1c2cccc3cccc(c23)C(=O)N1Cc1ccc(S(=O)(=O)N2CCOCC2)cc1 | 60.3% | 57.14% | 66 s | 36.67 | 98.85 | 64.89% | Activity (Mus musculus [16]): inactive |
| O=C1c2cccc3cccc(c23)C(=O)N1Cc1ccc(S(=O)(=O)N2CCCC2)cc1 | 52.26% | 45.57% | 67.37 s | 37.45 | 108.45 | 64.25% | Activity (Mus musculus [16]): inactive |
| O=C1c2ccccc2C(=O)N1Cc1ccc(S(=O)(=O)N/N=C/c2ccc([N+](=O)[O-])cc2)cc1 | – | – | – | – | – | – | Activity (Mus musculus [10]): 68.52%; Activity (Mus musculus [11]; dose mg/kg 10-60, route intraperitoneal): 68.64%; Activity (Mus musculus [12]): 64.88%; Time (Mus musculus [13]): 52.25 s; Activity (Mus musculus [14]): 42.65; Activity (Mus musculus [15]): 92.54 |
